Measurements: ChEMBL document CHEMBL4257493, “Discovery of 7-hydroxyaporphines as conformationally restricted ligands for beta-1 and beta-2 adrenergic receptors” (Medchemcomm, 2018)
Active and inactive are the calls of the source. The rule behind the calls is not given here.

What was measured:
[1] = target: 5-hydroxytryptamine receptor 5A (Homo sapiens) (UniProt P47898); test: Binding affinity to 5-HT5A receptor (unknown origin) assessed as inhibition of radioligand binding by radioligand competition binding assay; details: concentration not given here
[2] = target: Alpha-2B adrenergic receptor (Homo sapiens) (UniProt P18089); test: Binding affinity to andrenergic alpha2B receptor (unknown origin) assessed as inhibition of radioligand binding at 10 uM by radioligand competition binding assay
[3] = target: Histamine H4 receptor (Homo sapiens) (UniProt Q9H3N8); test: Binding affinity to histamine H4 receptor (unknown origin) assessed as inhibition of radioligand binding by radioligand competition binding assay; details: concentration not given here
[4] = target: T1, Beta-2 adrenergic receptor (Homo sapiens, UniProt P07550); test: Displacement of [3H]-CGP-12177 from human beta2-adrenergic receptor
Target sequence in this assay (P07550 whole entry): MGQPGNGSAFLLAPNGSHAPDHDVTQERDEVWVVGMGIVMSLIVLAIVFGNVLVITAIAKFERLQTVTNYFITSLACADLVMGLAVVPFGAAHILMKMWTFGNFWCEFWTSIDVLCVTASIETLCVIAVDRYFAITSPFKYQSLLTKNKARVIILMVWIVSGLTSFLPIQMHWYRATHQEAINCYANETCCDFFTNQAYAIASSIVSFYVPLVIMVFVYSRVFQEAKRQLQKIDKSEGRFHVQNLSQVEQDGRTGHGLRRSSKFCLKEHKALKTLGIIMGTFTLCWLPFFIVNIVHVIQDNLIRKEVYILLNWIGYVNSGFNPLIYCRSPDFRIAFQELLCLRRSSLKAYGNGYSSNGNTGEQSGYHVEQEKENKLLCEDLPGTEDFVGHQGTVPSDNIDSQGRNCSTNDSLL

[5] = target: T2, Beta-1 adrenergic receptor (Homo sapiens, UniProt P08588); test: Antagonist activity at human beta1-adrenergic receptor expressed in CHO-K1 cells assessed as decrease in isoproterenol-induced cAMP accumulation after 15 mins by HTRF assay; type: functional, cell-based
In short: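 Run as a contract service: human beta1 receptor in CHO-K1 cells, with antagonist mode against isoproterenol-stimulated cAMP. Incubation 15 min at 37 °C in HBSS with 5 mM HEPES, 0.1% BSA and 100 µM IBMX, pH 7.4, in 0.40% DMSO vehicle. cAMP accumulation read by HTRF; dose-response curves.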
Target sequence in this assay (P08588 whole entry): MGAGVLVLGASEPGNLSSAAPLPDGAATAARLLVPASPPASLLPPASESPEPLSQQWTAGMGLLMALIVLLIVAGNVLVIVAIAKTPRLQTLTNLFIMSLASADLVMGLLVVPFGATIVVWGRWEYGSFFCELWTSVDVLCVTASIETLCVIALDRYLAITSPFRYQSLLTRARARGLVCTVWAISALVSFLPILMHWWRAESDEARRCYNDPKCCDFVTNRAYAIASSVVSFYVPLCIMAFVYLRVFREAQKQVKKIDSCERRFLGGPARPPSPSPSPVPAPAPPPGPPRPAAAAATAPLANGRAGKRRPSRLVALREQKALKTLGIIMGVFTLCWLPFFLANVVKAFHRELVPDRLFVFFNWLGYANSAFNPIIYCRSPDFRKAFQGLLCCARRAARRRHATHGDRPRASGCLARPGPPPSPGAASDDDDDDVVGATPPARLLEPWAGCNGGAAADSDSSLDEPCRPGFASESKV

[6] = target: 5-hydroxytryptamine receptor 2C (Homo sapiens) (UniProt P28335); test: Binding affinity to 5-HT2C receptor (unknown origin) assessed as inhibition of radioligand binding by radioligand competition binding assay; details: concentration not given here
[7] = target: T1, Beta-2 adrenergic receptor; test: Binding affinity to andrenergic beta2 receptor (unknown origin) assessed as inhibition of radioligand binding at 10 uM by radioligand competition binding assay
Target sequence in this assay (P07550 whole entry, looked up): as the sequence (P07550 whole entry) above

[8] = target: 5-hydroxytryptamine receptor 2B (Homo sapiens, UniProt P41595); test: Binding affinity to 5-HT2B receptor (unknown origin) assessed as inhibition of radioligand binding at 10 uM by radioligand competition binding assay
Chain of 5-hydroxytryptamine receptor 2B (P41595 whole entry): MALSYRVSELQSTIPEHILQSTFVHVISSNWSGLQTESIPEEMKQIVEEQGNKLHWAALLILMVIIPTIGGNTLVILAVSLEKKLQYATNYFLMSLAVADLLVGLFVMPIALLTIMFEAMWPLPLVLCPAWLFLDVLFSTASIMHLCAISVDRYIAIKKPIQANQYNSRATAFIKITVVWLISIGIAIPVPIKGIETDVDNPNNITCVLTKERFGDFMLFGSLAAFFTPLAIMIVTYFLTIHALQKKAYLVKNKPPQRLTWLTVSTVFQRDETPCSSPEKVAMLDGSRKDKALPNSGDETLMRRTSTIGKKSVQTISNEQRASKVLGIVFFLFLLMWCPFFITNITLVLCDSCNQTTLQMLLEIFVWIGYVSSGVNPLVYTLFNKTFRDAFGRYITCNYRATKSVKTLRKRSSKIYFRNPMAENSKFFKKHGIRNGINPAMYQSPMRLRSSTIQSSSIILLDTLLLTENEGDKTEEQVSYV

[9] = target: Alpha-1B adrenergic receptor (Homo sapiens) (UniProt P35368); test: Binding affinity to andrenergic alpha1B receptor (unknown origin) assessed as inhibition of radioligand binding by radioligand competition binding assay; details: concentration not given here
[10] = species on record: Homo sapiens; test: Ratio of IC50 for human beta3-adrenergic receptor to IC50 for human beta1-adrenergic receptor
[11] = target: T1, Beta-2 adrenergic receptor; test: Antagonist activity at human beta2-adrenergic receptor expressed in CHO-K1 cells assessed as decrease in procaterol-induced cAMP accumulation after 20 mins by HTRF assay; type: functional, cell-based
In short: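 Contract functional assay on human beta2 receptor expressed in CHO cells, with antagonist mode against agonist-stimulated cAMP. Incubation 20 min at 37 °C in HBSS, 5 mM HEPES, 0.1% BSA, 100 µM IBMX, pH 7.4, with 0.40% DMSO vehicle. HTRF quantitation of cAMP accumulation; dose-response curves.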
Target sequence in this assay (P07550 whole entry): as the sequence (P07550 whole entry) above

[12] = target: 5-hydroxytryptamine receptor 1B (Homo sapiens, UniProt P28222); test: Binding affinity to 5-HT1B receptor (unknown origin) assessed as inhibition of radioligand binding by radioligand competition binding assay
Chain of 5-hydroxytryptamine receptor 1B (P28222 whole entry): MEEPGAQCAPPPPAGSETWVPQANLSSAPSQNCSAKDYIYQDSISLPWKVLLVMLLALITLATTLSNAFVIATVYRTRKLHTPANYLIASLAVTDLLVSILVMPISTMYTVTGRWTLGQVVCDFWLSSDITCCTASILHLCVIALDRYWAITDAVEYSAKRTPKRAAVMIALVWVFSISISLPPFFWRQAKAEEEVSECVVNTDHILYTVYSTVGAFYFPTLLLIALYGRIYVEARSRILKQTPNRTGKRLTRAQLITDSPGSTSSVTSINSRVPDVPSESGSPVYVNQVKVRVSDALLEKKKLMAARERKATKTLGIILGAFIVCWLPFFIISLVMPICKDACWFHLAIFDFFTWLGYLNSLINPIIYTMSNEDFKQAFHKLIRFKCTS

[13] = target: D(2) dopamine receptor (Homo sapiens) (UniProt P14416); test: Binding affinity to dopamine D2 receptor (unknown origin) assessed as inhibition of radioligand binding by radioligand competition binding assay; details: concentration not given here
[14] = target: Histamine H1 receptor (Homo sapiens) (UniProt P35367); test: Binding affinity to histamine H1 receptor (unknown origin) assessed as inhibition of radioligand binding by radioligand competition binding assay; details: concentration not given here
[15] = target: 5-hydroxytryptamine receptor 6 (Homo sapiens, UniProt P50406); test: Binding affinity to 5-HT6 receptor (unknown origin) assessed as inhibition of radioligand binding by radioligand competition binding assay
Chain of 5-hydroxytryptamine receptor 6 (P50406 whole entry): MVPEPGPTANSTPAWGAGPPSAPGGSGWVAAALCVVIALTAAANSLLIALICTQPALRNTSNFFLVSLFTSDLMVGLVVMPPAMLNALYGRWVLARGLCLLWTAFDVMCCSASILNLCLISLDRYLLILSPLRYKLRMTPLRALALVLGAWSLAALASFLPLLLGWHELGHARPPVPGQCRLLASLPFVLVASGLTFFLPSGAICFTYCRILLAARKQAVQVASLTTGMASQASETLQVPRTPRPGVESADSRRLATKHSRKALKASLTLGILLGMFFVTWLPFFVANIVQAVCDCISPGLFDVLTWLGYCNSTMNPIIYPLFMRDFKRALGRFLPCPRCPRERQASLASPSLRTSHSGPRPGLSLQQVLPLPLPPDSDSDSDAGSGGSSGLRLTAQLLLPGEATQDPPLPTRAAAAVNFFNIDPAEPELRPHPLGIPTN

[16] = target: Muscarinic acetylcholine receptor M2 (Homo sapiens) (UniProt P08172); test: Binding affinity to muscarinic M2 receptor (unknown origin) assessed as inhibition of radioligand binding by radioligand competition binding assay; details: concentration not given here
[17] = target: T2, Beta-1 adrenergic receptor; test: Binding affinity to andrenergic beta1 receptor (unknown origin) assessed as inhibition of radioligand binding at 10 uM by radioligand competition binding assay
Target sequence in this assay (P08588 whole entry, looked up): as the sequence (P08588 whole entry) above

[18] = target: T3, Beta-3 adrenergic receptor (Homo sapiens, UniProt P13945); test: Binding affinity to andrenergic beta3 receptor (unknown origin) assessed as inhibition of radioligand binding by radioligand competition binding assay
T3 sequence (P13945 whole entry): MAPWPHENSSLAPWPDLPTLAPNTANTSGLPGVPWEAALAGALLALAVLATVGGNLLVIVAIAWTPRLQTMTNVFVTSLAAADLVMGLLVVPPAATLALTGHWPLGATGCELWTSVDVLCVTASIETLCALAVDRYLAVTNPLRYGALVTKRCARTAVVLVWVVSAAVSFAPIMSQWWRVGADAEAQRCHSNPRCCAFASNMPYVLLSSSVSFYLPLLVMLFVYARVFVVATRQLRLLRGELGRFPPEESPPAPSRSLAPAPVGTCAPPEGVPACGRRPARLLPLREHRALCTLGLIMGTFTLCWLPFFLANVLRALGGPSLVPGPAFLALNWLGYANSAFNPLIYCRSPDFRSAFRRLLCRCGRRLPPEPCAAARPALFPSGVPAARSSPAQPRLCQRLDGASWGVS

[19] = target: T1, Beta-2 adrenergic receptor; test: Agonist activity at human beta2-adrenergic receptor expressed in CHO-K1 cells assessed as increase in cAMP accumulation after 20 mins by HTRF assay; type: functional, cell-based
In short: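 Human β2 receptor expressed in CHO cells; cAMP accumulation read out by HTRF. Vehicle 0.40% DMSO. Incubated 20 minutes at 37°C in HBSS, 5 mM HEPES, 0.1% BSA, 100 μM IBMX, pH 7.4. Performed by a contract screening service.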
Target sequence in this assay (P07550 whole entry, looked up): as the sequence (P07550 whole entry) above

[20] = target: Sigma non-opioid intracellular receptor 1 (Homo sapiens) (UniProt Q99720); test: Binding affinity to sigma1 receptor (unknown origin) assessed as inhibition of radioligand binding by radioligand competition binding assay; details: concentration not given here
Chain of Sigma non-opioid intracellular receptor 1 (Homo sapiens) (Q99720 whole entry): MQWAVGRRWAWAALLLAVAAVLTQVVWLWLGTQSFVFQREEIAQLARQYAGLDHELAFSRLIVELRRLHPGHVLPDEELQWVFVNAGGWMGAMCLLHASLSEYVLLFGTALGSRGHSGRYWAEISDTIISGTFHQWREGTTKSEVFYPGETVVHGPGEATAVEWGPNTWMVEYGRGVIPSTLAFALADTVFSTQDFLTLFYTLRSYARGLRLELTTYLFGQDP

[21] = target: Alpha-2A adrenergic receptor (Homo sapiens, UniProt P08913); test: Binding affinity to andrenergic alpha2A receptor (unknown origin) assessed as inhibition of radioligand binding by radioligand competition binding assay
Chain of Alpha-2A adrenergic receptor (P08913 whole entry): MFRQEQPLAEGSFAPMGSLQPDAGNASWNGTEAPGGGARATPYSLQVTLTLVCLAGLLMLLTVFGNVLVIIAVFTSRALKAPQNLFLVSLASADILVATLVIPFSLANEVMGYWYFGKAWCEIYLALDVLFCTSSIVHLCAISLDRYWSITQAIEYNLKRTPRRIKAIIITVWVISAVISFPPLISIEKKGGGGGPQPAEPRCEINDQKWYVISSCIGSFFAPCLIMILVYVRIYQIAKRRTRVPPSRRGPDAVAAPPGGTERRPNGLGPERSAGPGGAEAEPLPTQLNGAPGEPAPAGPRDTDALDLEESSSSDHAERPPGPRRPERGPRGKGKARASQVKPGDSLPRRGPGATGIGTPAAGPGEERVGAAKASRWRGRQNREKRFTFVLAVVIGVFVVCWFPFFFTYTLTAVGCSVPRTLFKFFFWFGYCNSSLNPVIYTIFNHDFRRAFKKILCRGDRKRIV

[22] = target: 5-hydroxytryptamine receptor 3A (Homo sapiens) (UniProt P46098); test: Binding affinity to 5-HT3 receptor (unknown origin) assessed as inhibition of radioligand binding by radioligand competition binding assay; details: concentration not given here
[23] = target: T2, Beta-1 adrenergic receptor; test: Displacement of [3H]-CGP-12177 from human beta1-adrenergic receptor
Target sequence in this assay (P08588 whole entry): as the sequence (P08588 whole entry) above

[24] = target: Muscarinic acetylcholine receptor M3 (Homo sapiens) (UniProt P20309); test: Binding affinity to muscarinic M3 receptor (unknown origin) assessed as inhibition of radioligand binding by radioligand competition binding assay; details: concentration not given here
[25] = target: Mu-type opioid receptor (Homo sapiens) (UniProt P35372); test: Binding affinity to MOR (unknown origin) assessed as inhibition of radioligand binding by radioligand competition binding assay; details: concentration not given here
Chain of Mu-type opioid receptor (Homo sapiens) (P35372 whole entry): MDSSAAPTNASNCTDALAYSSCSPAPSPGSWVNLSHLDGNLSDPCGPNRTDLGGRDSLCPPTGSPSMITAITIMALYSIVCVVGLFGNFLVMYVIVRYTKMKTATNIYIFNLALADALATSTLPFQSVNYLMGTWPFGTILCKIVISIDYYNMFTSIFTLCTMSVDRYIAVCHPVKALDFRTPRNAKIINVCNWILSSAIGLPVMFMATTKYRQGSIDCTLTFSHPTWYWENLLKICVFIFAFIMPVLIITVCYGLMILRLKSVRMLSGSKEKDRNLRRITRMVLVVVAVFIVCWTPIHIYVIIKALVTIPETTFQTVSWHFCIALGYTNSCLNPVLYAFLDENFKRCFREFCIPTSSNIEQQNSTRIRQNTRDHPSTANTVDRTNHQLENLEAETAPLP

[26] = target: D(4) dopamine receptor (Homo sapiens) (UniProt P21917); test: Binding affinity to dopamine D4 receptor (unknown origin) assessed as inhibition of radioligand binding by radioligand competition binding assay; details: concentration not given here
[27] = target: Muscarinic acetylcholine receptor M1 (Homo sapiens) (UniProt P11229); test: Binding affinity to muscarinic M1 receptor (unknown origin) assessed as inhibition of radioligand binding by radioligand competition binding assay; details: concentration not given here
[28] = target: Alpha-2C adrenergic receptor (Homo sapiens) (UniProt P18825); test: Binding affinity to andrenergic alpha2C receptor (unknown origin) assessed as inhibition of radioligand binding by radioligand competition binding assay; details: concentration not given here
[29] = target: D(1B) dopamine receptor (Homo sapiens) (UniProt P21918); test: Binding affinity to dopamine D5 receptor (unknown origin) assessed as inhibition of radioligand binding by radioligand competition binding assay; details: concentration not given here
[30] = target: T3, Beta-3 adrenergic receptor; test: Displacement of [3H]-CGP-12177 from human beta3-adrenergic receptor
[31] = target: Muscarinic acetylcholine receptor M5 (Homo sapiens) (UniProt P08912); test: Binding affinity to muscarinic M5 receptor (unknown origin) assessed as inhibition of radioligand binding by radioligand competition binding assay; details: concentration not given here
Chain of Muscarinic acetylcholine receptor M5 (Homo sapiens) (P08912 whole entry): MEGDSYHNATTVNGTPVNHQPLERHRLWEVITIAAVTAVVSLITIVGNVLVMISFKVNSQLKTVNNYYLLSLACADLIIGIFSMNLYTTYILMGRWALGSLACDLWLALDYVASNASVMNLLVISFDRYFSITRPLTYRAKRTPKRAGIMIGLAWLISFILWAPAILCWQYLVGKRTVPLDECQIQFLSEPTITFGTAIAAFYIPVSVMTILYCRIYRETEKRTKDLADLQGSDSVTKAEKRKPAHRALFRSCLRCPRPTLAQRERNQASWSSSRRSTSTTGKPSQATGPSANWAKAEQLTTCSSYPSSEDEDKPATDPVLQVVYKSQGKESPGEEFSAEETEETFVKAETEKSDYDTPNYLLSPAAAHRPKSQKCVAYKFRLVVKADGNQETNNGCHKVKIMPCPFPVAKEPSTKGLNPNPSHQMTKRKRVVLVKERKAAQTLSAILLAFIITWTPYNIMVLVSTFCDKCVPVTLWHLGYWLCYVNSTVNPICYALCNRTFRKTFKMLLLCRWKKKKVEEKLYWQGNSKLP

COc1cc2c3c(c1OC)-c1ccccc1[C@@H](O)[C@@H]3NCC2
inhibition [1]: < 50% | inhibition [2]: > 50% | inhibition [3]: < 50% | IC50 [4]: 1.4 nM | IC50 [5]: 17 nM | inhibition [6]: < 50% | inhibition [7]: > 50% | inhibition [8]: > 50% | inhibition [9]: < 50% | Ratio IC50 [10]: 150 | IC50 [11]: 6.9 nM | Ki [12]: 1210 nM | inhibition [13]: < 50% | inhibition [14]: < 50% | Ki [15]: 862 nM | inhibition [16]: < 50% | inhibition [17]: > 50% | Ki [18]: 308 nM | Activity [19]: inactive | inhibition [20]: < 50% | Ki [21]: 1150 nM | inhibition [22]: < 50% | IC50 [23]: 1.7 nM | inhibition [24]: < 50% | inhibition [25]: < 50% | inhibition [26]: < 50% | inhibition [27]: < 50% | inhibition [28]: < 50% | inhibition [29]: < 50% | IC50 [30]: 240 nM | inhibition [31]: < 50%
